Values after ≈ are worked out from the molar mass of the structure shown. A value given as a limit tells only on which side of the number the result lay.

Series [1] addresses T1, DNA topoisomerase 1 (Homo sapiens) (UniProt P11387).
T1 sequence (whole entry): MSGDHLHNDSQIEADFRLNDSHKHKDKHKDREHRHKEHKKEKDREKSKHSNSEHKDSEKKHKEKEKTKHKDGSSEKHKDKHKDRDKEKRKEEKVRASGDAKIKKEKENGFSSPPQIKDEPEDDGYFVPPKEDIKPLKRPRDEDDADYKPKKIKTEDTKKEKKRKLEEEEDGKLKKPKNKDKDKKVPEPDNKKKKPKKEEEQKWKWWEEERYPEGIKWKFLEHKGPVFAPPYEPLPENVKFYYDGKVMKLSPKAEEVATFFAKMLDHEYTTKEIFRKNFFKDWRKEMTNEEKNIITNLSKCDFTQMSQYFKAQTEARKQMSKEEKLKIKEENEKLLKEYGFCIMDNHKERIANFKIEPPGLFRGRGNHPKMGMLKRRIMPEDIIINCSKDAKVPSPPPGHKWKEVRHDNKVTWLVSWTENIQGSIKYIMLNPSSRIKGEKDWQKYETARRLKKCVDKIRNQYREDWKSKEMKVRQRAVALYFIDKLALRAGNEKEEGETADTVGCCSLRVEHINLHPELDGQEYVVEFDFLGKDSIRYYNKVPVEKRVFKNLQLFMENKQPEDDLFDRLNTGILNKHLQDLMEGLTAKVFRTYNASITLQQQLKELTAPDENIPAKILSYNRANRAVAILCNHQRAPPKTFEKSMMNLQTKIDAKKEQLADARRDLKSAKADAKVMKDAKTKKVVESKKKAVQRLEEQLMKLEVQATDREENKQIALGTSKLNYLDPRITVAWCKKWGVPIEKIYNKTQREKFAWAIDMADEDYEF
The series can be described thus: Topoisomerase I […] was evaluated by Fluorescence assay using Ethidium Bromide after heat denaturation of pBR322 DNA at concentration 100 uM. As to conditions: Escherichia coli. An outline of the steps:
(§1)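 0.25 µg pBR322 DNA incubated with ligand alone, no enzyme, 30 min at 37 °C. Ethidium bromide buffer added (0.5 µg/mL EtBr, 20 mM K₃PO₄, 0.5 mM EDTA, pH 12). Fluorescence measured at ex 525/em 600 nm before and after heat denaturation of DNA; percent change vs control.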

Series [2] has as its target T1, DNA topoisomerase 1 (Homo sapiens). The series can be described thus: Topoisomerase I […] was evaluated by Fluorescence assay using Ethidium Bromide after heat denaturation of pBR322 DNA at concentration 250 uM. As to conditions: Escherichia coli. In outline:
as §1

For series [3] the target is unchanged. The series can be described thus: Topoisomerase I […] was evaluated by Fluorescence assay using Ethidium Bromide after heat denaturation of pBR322 DNA at concentration 25 uM. As to conditions: Escherichia coli; at 25 µM. In outline:
(§2)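 0.25 µg pBR322 DNA incubated with ligand for 30 min at 37 °C without topoisomerase I (DNA and compound only). Ethidium bromide buffer then added (0.5 µg/mL ethidium bromide, 20 mM K₃PO₄, 0.5 mM EDTA, pH 12). Fluorescence read at excitation 525 nm and emission 600 nm, before and after heat denaturation of the DNA. Reported as percent change from control.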

Series [4] has the same target. Briefly: Topoisomerase I DNA relaxation activity was evaluated by Agarose Gel Electrophoresis test at concentration 100 uM. As to conditions: Escherichia coli. An outline of the steps:
(§3)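 Relaxation of 0.25 µg supercoiled pBR322 DNA by 0.5 unit topoisomerase I, 30 min at 37 °C with ligand (25–250 µM), final volume 10 µL. SDS-containing loading buffer added, further 30 min at 37 °C. Agarose gel run overnight, stained with ethidium bromide (0.5 µg/mL), photographed. Percent supercoiled DNA remaining by laser densitometry, scored in bands (<10% to 75–100%).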

The target is the same in series [5]. The series can be described thus: Topoisomerase I DNA relaxation activity was evaluated by Agarose Gel Electrophoresis test at concentration 250 uM. As to conditions: Escherichia coli. An outline of the steps:
as §3

Series [6] has the same target. Briefly: Topoisomerase I DNA relaxation activity was evaluated by Agarose Gel Electrophoresis test at concentration 25 uM. As to conditions: Escherichia coli; at 25 µM. In outline:
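0.25 µg supercoiled pBR322 DNA and 0.5 unit topoisomerase I incubated with ligand for 30 min at 37 °C (10 µL final). Equal volume loading buffer with SDS added, a further 30 min at 37 °C, agarose gel run overnight, ethidium bromide stained. Supercoiled DNA remaining quantified by laser densitometry of the photographed gel. Scored as % inhibition bands (<10% to 75-100%).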

Series [7] has the same target. Briefly: Topoisomerase I DNA relaxation activity was evaluated by Agarose Gel Electrophoresis test at concentration 50 uM. As to conditions: Escherichia coli. An outline of the steps: as §3
For series [8] the target is unchanged. The series can be described thus: Topoisomerase I DNA relaxation activity was evaluated by Fluorescence assay using Ethidium Bromide after heat denaturation of pBR322 DNA at concentration 100 uM. As to conditions: Escherichia coli. In outline: (§4)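 0.25 µg pBR322 DNA with ligand plus topoisomerase I (0.5 unit), 30 min at 37 °C. Then ethidium bromide buffer added (0.5 µg/mL EtBr, 20 mM K₃PO₄, 0.5 mM EDTA, pH 12). Fluorescence read at ex 525/em 600 nm before and after heat denaturation of DNA; percent change vs control.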

The target is the same in series [9]. Briefly: Topoisomerase I DNA relaxation activity was evaluated by Fluorescence assay using Ethidium Bromide after heat denaturation of pBR322 DNA at concentration 50 uM. As to conditions: Escherichia coli. An outline of the steps: as §4
Series [10] shares this target. The series can be described thus: Topoisomerase I DNA relaxation activity was evaluated by Fluorescence assay using Ethidium Bromide before heat denaturation of pBR322 DNA at concentration 100 uM. As to conditions: Escherichia coli. An outline of the steps:
as §4

Series [11] shares this target. Briefly: Topoisomerase I DNA relaxation activity was evaluated by Fluorescence assay using Ethidium Bromide before heat denaturation of pBR322 DNA at concentration 250 uM. As to conditions: Escherichia coli. In outline: as §4
Series [12] has the same target. The series can be described thus: Topoisomerase I DNA relaxation activity was evaluated by Fluorescence assay using Ethidium Bromide before heat denaturation of pBR322 DNA at concentration 50 uM. As to conditions: Escherichia coli. In outline: as §4
For series [13] the target is unchanged. Briefly: Topoisomerase I […] was evaluated by Fluorescence assay using Ethidium Bromide after heat denaturation of pBR322 DNA at concentration 50 uM. As to conditions: Escherichia coli. An outline of the steps:
as §1

Series [14] shares this target. Briefly: Topoisomerase I […] was evaluated by Fluorescence assay using Ethidium Bromide before heat denaturation of pBR322 DNA at concentration 100 uM. As to conditions: Escherichia coli. An outline of the steps: as §1
For series [15] the target is unchanged. The series can be described thus: Topoisomerase I […] was evaluated by Fluorescence assay using Ethidium Bromide before heat denaturation of pBR322 DNA at concentration 250 uM. As to conditions: Escherichia coli. In outline: as §1
Series [16] has the same target. The series can be described thus: Topoisomerase I […] was evaluated by Fluorescence assay using Ethidium Bromide before heat denaturation of pBR322 DNA at concentration 25 uM. As to conditions: Escherichia coli; at 25 µM. An outline of the steps:
as §2

Series [17] has the same target. Briefly: Topoisomerase I […] was evaluated by Fluorescence assay using Ethidium Bromide before heat denaturation of pBR322 DNA at concentration 50 uM. As to conditions: Escherichia coli. An outline of the steps:
as §1

For series [18] the target is unchanged. Briefly: Topoisomerase I DNA relaxation activity was evaluated by Fluorescence assay using Ethidium Bromide after heat denaturation of pBR322 DNA at concentration 250 uM. As to conditions: Escherichia coli. In outline:
as §4

Series [19] is described as follows: In vitro cytotoxicity against KB cancer cell line (ATCC CCL 17). In kind it is cell-based. As to conditions: human, KB cancer cells (ATCC CCL 17); read-out: TD50 (the source's name). In outline:
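KB cells grown in Eagle's MEM with 10% calf serum, 37 °C, humidified 5% CO₂. Seeded at 3 × 10³ cells/mL, cultured 24 h, then compound added in triplicate at several concentrations for 3 days. TD50 is the concentration giving 50% reduction in cell count; average of ≥3 determinations.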

Series [20] has as its target T1, DNA topoisomerase 1 (Homo sapiens). As to conditions: Escherichia coli; at 25 µM.
Series [21] shares this target. As to conditions: Escherichia coli; at 25 µM. This is another data set of the same source.

In the case of `CN(C)CCCNC(=O)c1cc(NC(=O)Cn2cc(C3=C(c4c[nH]c5ccccc45)C(=O)NC3=O)c3ccccc32)cn1C`, the Change in [1] is 3%; in series [2] it was 2%; in series [3], 12%; in series [8] it was 0%; in series [9], 0%; in series [10], 6%. In addition, the Change in series [11] was 10%; in series [12], 5%; in series [13], 7%; in series [14] it was 6%; in [15] it was 18%; in [16], 1%. Besides, the Change in series [17] was 1%; in [18] it was 3%; in [20], 6%; in series [21] it was 3%. Moreover, the inhibition in [4] is less than 10%; in series [5] it was 25%; in series [6], 0%; in [7], 0%. Besides, the CC50 in series [19] stood at 84 µg/mL (≈ 142 µM).

The values are drawn from ChEMBL document CHEMBL1129036, “Bisindolylmaleimides linked to DNA minor groove binding lexitropsins: synthesis, inhibitory activity against topoisomerase I, and biological evaluation” (J Med Chem, 1996).
